PRMT1 FP inh: PRMT1 (human) inhibition, primary screen; Q99873; inhibition, % at 2.79 µM; hit rate 1.3% among 370,000; AID 652257; recombinant PRMT1, activity-based probe fluorescence polarization;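 active = inhibition above about 21% made by adding two undisclosed values, limit read from the data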
Target sequence (Q99873 whole entry, looked up): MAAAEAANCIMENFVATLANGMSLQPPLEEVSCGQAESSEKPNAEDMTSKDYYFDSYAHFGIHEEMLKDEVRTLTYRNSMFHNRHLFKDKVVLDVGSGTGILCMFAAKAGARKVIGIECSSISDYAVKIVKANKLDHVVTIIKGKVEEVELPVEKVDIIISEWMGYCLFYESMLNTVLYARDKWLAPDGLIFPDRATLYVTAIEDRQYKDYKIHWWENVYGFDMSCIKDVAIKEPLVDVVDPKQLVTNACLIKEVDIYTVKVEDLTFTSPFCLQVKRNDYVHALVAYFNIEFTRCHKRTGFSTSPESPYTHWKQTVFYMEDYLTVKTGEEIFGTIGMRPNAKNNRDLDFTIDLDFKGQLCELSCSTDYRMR
rCAG binder: binds r(CAG) RNA repeats; r(CAG) RNA repeat, TO-PRO-1 dye displacement fluorescence; inhibition, % at 3 µM; hit rate 1.3% among 370,000; AID 651821;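 active = inhibition above the plate cutoff, the mean of all test compounds on that plate plus 3 SD, cut at about 35% in these data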;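 also: higher means more dye released from RNA so lower well fluorescence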
HTRA1 inh: HTRA1 (human) protease inhibition; hit rate 0.5% among 340,000; inhibition, % at 5.96 µM; recombinant HTRA1, FP-rhodamine activity-based probe, fluorescence polarization; in the data active = inhibition above about 36%
SIAE inh: blocks human sialic acid acetylesterase; Q9HAT2; SIAE FP-Rh probe binding, fluorescence polarization; inhibition, % at 9.66 µM; hit rate 0.69% among 370,000; AID 1053197;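 active = inhibition above a cutoff: mean of compounds within the control limits plus 3 SD of those, cut at about 17% in these data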
mABHD4 FP: inhibits mouse alpha/beta hydrolase domain 4; Q8VD66; AID 720543; inhibition, % at 8.92 µM; hit rate 0.54% among 370,000; purified mABHD4, FP-Rh probe fluorescence polarization;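 active = inhibition exceeding the mean over every tested compound plus 3 SD, cut at about 30% in these data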
Target sequence (Q8VD66 whole entry, looked up, the tested form may be a part): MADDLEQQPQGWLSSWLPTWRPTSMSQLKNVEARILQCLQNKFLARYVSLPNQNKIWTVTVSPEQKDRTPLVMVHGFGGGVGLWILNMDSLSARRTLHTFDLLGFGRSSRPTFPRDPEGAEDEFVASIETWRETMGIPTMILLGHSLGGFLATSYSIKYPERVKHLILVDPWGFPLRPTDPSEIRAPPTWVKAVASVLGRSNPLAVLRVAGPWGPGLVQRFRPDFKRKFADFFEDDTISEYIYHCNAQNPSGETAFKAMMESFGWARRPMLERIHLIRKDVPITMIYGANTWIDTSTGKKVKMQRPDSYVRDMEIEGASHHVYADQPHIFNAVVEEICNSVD
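Material: mouse ABHD4 enzyme, wild type; Benchmarks: S159A mutant high control, sample median low control; Buffer or medium: HEPES pH 7.0, NaCl, Pluronic buffer; Signal: fluorescence polarization; Read-out: percent inhibition of probe binding, normalized to plate controls; Timing: pre-incubation 45 min, probe exposure 60 min, at 25 °C; Dosing: 8.92 µM, single dose.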
rCAG bind conf: r(CAG) RNA repeat binding, confirmation; shares compounds with rCAG binder; inhibition, % at 3 µM; TO-PRO-1 dye displacement fluorescence; hit rate 70% among 4,300;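 active = inhibition above a per-plate cutoff, the mean inhibition of sample wells plus 3 SD, cut at about 35% in these data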;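 also: loss of TO-PRO-1 fluorescence as compound displaces dye from 1x1 AA loop RNA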
DNA CAG counter: disrupts DNA CAG TO-PRO-1 complex, flagging rCAG hits. AID 652068. shares compounds with rCAG binder. inhibition, % at 3 µM. hit rate 94% among 4,300. d(CAG) DNA oligo TO-PRO-1 dye displacement, fluorescence;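 active = inhibition above its plate's cutoff, the mean test-well inhibition plus 3 SD, cut at about 4.8% in these data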;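 also: hits displace the dye from DNA and so lower well fluorescence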
dCAG dye DR: disrupts DNA CAG TO-PRO-1 complex in dose response; DNA CAG/GTC duplex TO-PRO-1 dye displacement fluorescence; hit rate 20% among 250; shares compounds with rCAG binder; IC50, µM; in the data active = IC50 below about 10 µM
PRMT1 inh conf: PRMT1 (human) inhibition, FP confirmation; shares compounds with PRMT1 FP inh; hit rate 42% among 3,300; recombinant His-PRMT1, activity-based probe fluorescence polarization; inhibition, % at 2.79 µM;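 active = mean inhibition across replicates above the hit cutoff derived for the earlier primary screen, cut at about 22% in these data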
ABHD4 confirm: ABHD4 (mouse) inhibition, FP confirmation; hit rate 55% among 1,800; shares compounds with mABHD4 FP; inhibition, % at 8.92 µM; purified mABHD4, FP-Rh probe fluorescence polarization;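 active = mean inhibition across replicates above the hit cutoff set in the primary screen, cut at about 30% in these data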
Large screens that a line does not name were inactive (follow-up assays come after a bar, where shown). Compounds with a hit are over-represented: about 3.3% of the library has one in this group of screens.

O=C1Nc2ccccc2Nc2ccccc21	none
CCCCCCCCN1C(=O)[C@@H](CC(=O)NCCCOCCCC)C[C@@]2(C(=O)OC)C1=C[C@H](COCc1ccccc1)O[C@@H]2C	none (no result: HTRA1 inh)
O=C(O)c1ccc(NC2=C/C(=N/S(=O)(=O)c3ccccc3)c3ccccc3C2=O)cc1	rCAG binder 61, mABHD4 FP 48 | rCAG bind conf 38 | DNA CAG counter 11 | ABHD4 confirm 66
S=c1[nH]nc(-c2cc(-c3ccccc3)n[nH]2)n1/N=C/c1ccc(Cl)cc1	none
O=C(N/N=C/c1ccc(O)c(O)c1O)/C(=C/c1ccc([N+](=O)[O-])cc1)NC(=O)c1ccccc1	PRMT1 FP inh 24, rCAG binder 66, HTRA1 inh 63, mABHD4 FP 57 | rCAG bind conf 66 | DNA CAG counter 32 | ABHD4 confirm 67
CCN(C[C@H]1N[C@@](Cc2ccccc2)(C(=O)OC)[C@H]2C(=O)N(C)C(=O)[C@@H]12)S(=O)(=O)c1ccc(C(C)(C)C)cc1	none
O=C(C[C@@H]1C[C@@H]2c3cc(NC(=O)c4ccc5c(c4)OCO5)ccc3O[C@@H]2[C@@H](CO)O1)NCc1cccnc1	none (no result: HTRA1 inh)
COC(=O)c1cc(=O)nc(NN=Cc2ccccc2)s1	none (no result: HTRA1 inh)
CCCC1CCC2(CCC(=O)N2CCOC)CC1 (stereo not drawn)	none (no result: HTRA1 inh)
O=C1/C(=C/C=C/c2ccco2)SC(=S)N1c1ccc(O)cc1	PRMT1 FP inh 25, rCAG binder 74, mABHD4 FP 37 | rCAG bind conf 77 | DNA CAG counter 46 | ABHD4 confirm inactive
C=C1CCC2C(C)(C)CCC[C@]2(C)[C@H]1CC1=C(O)C(=O)C(CO)=CC1=O (stereo partly drawn)	PRMT1 FP inh 80, rCAG binder 45, mABHD4 FP 39 (no result: HTRA1 inh) | rCAG bind conf inactive | DNA CAG counter 7.3 | PRMT1 inh conf 77 | ABHD4 confirm 71
CC1=C(C#N)C(=O)NC(=O)/C1=C\c1ccc(-c2ccc(C)cc2[N+](=O)[O-])o1	rCAG binder 43, mABHD4 FP 32 | rCAG bind conf 73 | DNA CAG counter 34 | dCAG dye DR 5.1 | ABHD4 confirm 33
O=C(CSc1nnc(-c2ccco2)c(-c2ccco2)n1)Nc1ccccc1	PRMT1 FP inh 48, rCAG binder 60, mABHD4 FP 51 | rCAG bind conf inactive | DNA CAG counter 15 | ABHD4 confirm 39
Cc1cc(C)cc(C(O)c2ncc(-c3ccccc3F)[nH]2)c1 (stereo not drawn)	none (no result: HTRA1 inh)
O=C1/C(=C/c2ccco2)SC(=S)N1c1cccnc1	PRMT1 FP inh 46, rCAG binder 65, mABHD4 FP 31 | rCAG bind conf 55 | DNA CAG counter 26 | PRMT1 inh conf inactive | ABHD4 confirm inactive
COc1cc(CNn2c(C)n[nH]c2=S)cc(Cl)c1OCc1ccc(F)cc1	none
Cc1ccc(S(=O)(=O)N2C(N)=C(C(=O)NCc3ccc(Br)cc3)C(c3ccc(Cl)cc3)C2C(=O)c2ccccc2)cc1 (stereo not drawn)	none (no result: rCAG binder, HTRA1 inh)
NNC(=S)NCc1ccco1	none
C#Cc1ccc([C@H]2C=C(C(=O)NCc3nc4ccccc4[nH]3)O[C@@H](OCC)[C@@H]2CCCO)cc1	none
CC(C)(C)c1ccc(C(=O)N/C(=C\c2cccc([N+](=O)[O-])c2)C(=O)Nc2cccc(C(=O)O)c2)cc1	rCAG binder 84, mABHD4 FP 33 | rCAG bind conf 75 | DNA CAG counter 44 | ABHD4 confirm 31
Cc1cc(C)c(S(=O)(=O)/N=C2\C=C(NS(=O)(=O)c3ccccc3)C(=O)c3ccccc32)c(C)c1	rCAG binder 45, mABHD4 FP 45 | rCAG bind conf 85 | DNA CAG counter 57 | ABHD4 confirm 42
Cc1ccc(S(=O)(=O)N2CCOCC2)cc1NC(=O)CN(C)CC(=O)Nc1cccc(F)c1	none
CC(=O)c1ccc(NC(=S)NCCc2ccc(S(N)(=O)=O)cc2)cc1	none
O=C(COC(=O)CNC(=O)c1ccccc1)NCCc1ccccc1	none
c1cncc(-c2cnc3ccccc3c2)c1	none
NS(=O)(=O)c1ccc(-c2ccc(/C=C3\SC(=S)N(C4CCS(=O)(=O)C4)C3=O)o2)cc1 (stereo not drawn)	PRMT1 FP inh 42, rCAG binder 35, mABHD4 FP 30 | rCAG bind conf inactive | DNA CAG counter 14 | PRMT1 inh conf inactive | ABHD4 confirm inactive
S=c1[nH]nc(-c2ccc(Cl)cc2)n1/N=C/C=C/c1ccco1	PRMT1 FP inh 31, rCAG binder 37, mABHD4 FP 31 (no result: HTRA1 inh) | rCAG bind conf 35 | DNA CAG counter 13 | PRMT1 inh conf inactive | ABHD4 confirm inactive
O=C(NN1C(=O)/C(=C/C=C/c2ccco2)SC1=S)c1ccncc1	PRMT1 FP inh 53, rCAG binder 77, mABHD4 FP 49 (no result: HTRA1 inh) | rCAG bind conf 81 | DNA CAG counter 48 | PRMT1 inh conf 52 | ABHD4 confirm inactive
O=C(/C=C/c1ccc([N+](=O)[O-])cc1)/C=C/c1ccco1	PRMT1 FP inh 40, rCAG binder 47, mABHD4 FP 39 | rCAG bind conf inactive | DNA CAG counter 12 | PRMT1 inh conf 60 | ABHD4 confirm 33
Oc1ccc(/C=N/NC(=S)Nc2cccnc2)c(O)c1O	PRMT1 FP inh 67, rCAG binder 44, SIAE inh 53, mABHD4 FP 41 | rCAG bind conf 39 | DNA CAG counter 15 | PRMT1 inh conf 88 | ABHD4 confirm 68
COc1ccc(C)cc1NC(=O)NNC(=O)C(C)Oc1ccc(F)cc1Cl (stereo not drawn)	none
Cc1onc(-c2ccccc2)c1C(=O)N1CCN(C(=O)C(=O)c2cccc(C(F)(F)F)c2)CC1	none (no result: HTRA1 inh)
CC1=NN(c2cccc(C(=O)O)c2)C(=O)/C1=C\C=C\c1ccco1	PRMT1 FP inh 27, rCAG binder 56, mABHD4 FP 40 | rCAG bind conf 64 | DNA CAG counter 26 | ABHD4 confirm 57
O=C(CSc1nnc(-c2cccc(Cl)c2)n1Cc1ccco1)Nc1ccc2c(c1)OCO2	none (no result: HTRA1 inh)
COc1cc(C=C2C(=O)C=CC2=O)ccc1O	PRMT1 FP inh 91, rCAG binder 73, mABHD4 FP 37 (no result: HTRA1 inh) | rCAG bind conf inactive | DNA CAG counter 5.4 | PRMT1 inh conf 100 | ABHD4 confirm inactive
Cc1cc(C)c(S(=O)(=O)N(C)c2ccccc2)c(C)c1	none
Cc1cccc(NC(=O)NNS(=O)(=O)c2ccc(F)cc2)c1	none

High-throughput results from PubChem.
